Measurements: ChEMBL document CHEMBL4265907, “Design, synthesis and pharmacological evaluation of N4,N6-disubstituted pyrimidine-4,6-diamine derivatives as potent EGFR inhibitors in non-small cell lung cancer” (Eur J Med Chem, 2018)
Active and inactive are the calls of the source. The rule behind the calls is not given here.

Assays:
[1] = target: Epidermal growth factor receptor (Homo sapiens, UniProt P00533); test: Inhibition of N-terminal GST-tagged wild type human EGFR cytoplasmic domain (669 to 1210 residues) expressed in baculovirus expression system using FAM-labeled peptide as substrate after 10 mins by mobility shift assay
[2] = target: Epidermal growth factor receptor (Homo sapiens, UniProt P00533, DEL747/DEL747-750); test: Inhibition of N-terminal GST-tagged human EGFR del 747-750 mutant cytoplasmic domain expressed in baculovirus expression system using FAM-labeled peptide as substrate after 10 mins by mobility shift assay
NCI-H3255 [3] = test: Antiproliferative activity against human H3255 cells after 72 hrs by MTT assay; type: functional, cell-based; conditions: NCI-H3255, 72 h
In short: (§1)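 Cells seeded at 3000/well in growth medium with 10% FBS and left overnight. Treated in triplicate for 72 h at nine concentrations (0.458 to 30,000 nM), with DMSO-only controls. MTT (5 mg/mL) added for the last 4 h, formazan dissolved in DMSO, absorbance read at 490 nm. IC50 from non-linear sigmoidal dose-response fit.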

A-431 [4] = test: Antiproliferative activity against human A431 cells after 72 hrs by MTT assay; type: functional, cell-based; conditions: A-431, 72 h; in short: as §1
HCC827 [5] = test: Antiproliferative activity against human HCC827 cells after 72 hrs by MTT assay; type: functional, cell-based; conditions: HCC827, 72 h; in short: as §1
NCI-H1975 [6] = test: Antiproliferative activity against human NCI-H1975 cells after 72 hrs by MTT assay; type: functional, cell-based; conditions: NCI-H1975, 72 h; in short: as §1
PC-9 = test: Antiproliferative activity against human PC9 cells after 72 hrs by MTT assay; type: functional, cell-based; conditions: PC-9, 72 h; in short: as §1
BEAS-2B = test: Cytotoxicity against human BEAS2B cells after 72 hrs by MTT assay; type: cell-based; in short: as §1
[7] = target: Fibroblast growth factor receptor 1 (Homo sapiens) (UniProt P11362); test: Inhibition of N-terminal GST-tagged human FGFR1 cytoplasmic domain (398 to 822 residues) expressed in baculovirus expression system at […] using FAM-labeled peptide as substrate after 10 mins by mobility shift assay relative to control
In short: (§2)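 Caliper mobility-shift kinase assay. Kinase in kinase base buffer was preincubated with compound for 10 min at room temperature. FAM-labelled peptide and ATP at Km were then added, and the reaction ran at 28 °C until quenched with buffer. Screening concentration was 1 µM. Percent inhibition = (max − conversion)/(max − min) × 100, with DMSO as max and a low control as min.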

[8] = target: Vascular endothelial growth factor receptor 2 (Homo sapiens) (UniProt P35968); test: Inhibition of N-terminal GST-tagged human KDR cytoplasmic domain (790 to 1356 residues) expressed in baculovirus expression system at […] using FAM-labeled peptide as substrate after 10 mins by mobility shift assay relative to control; in short: as §2
NCI-H3255 [9] = test: Induction of apoptosis in human H3255 cells assessed as viable cells at 1000 nM after 48 hrs by Annexin V-FITC/PI staining based flow cytometry (reference value: 87.9%); type: functional; conditions: NCI-H3255, 48 h, read-out: Activity
NCI-H3255 [10] = test: Induction of apoptosis in human H3255 cells assessed as early apoptotic cells at 1000 nM after 48 hrs by Annexin V-FITC/PI staining based flow cytometry (reference value: 3.22%); type: functional
NCI-H3255 [11] = test: Induction of apoptosis in human H3255 cells assessed as late apoptotic cells at 1000 nM after 48 hrs by Annexin V-FITC/PI staining based flow cytometry (reference value: 1.77%); type: functional
NCI-H3255 [12] = test: Induction of apoptosis in human H3255 cells assessed as necrotic cells at 1000 nM after 48 hrs by Annexin V-FITC/PI staining based flow cytometry (reference value: 7.06%); type: functional
A-431 [13] = test: Induction of apoptosis in human A431 cells assessed as viable cells at 1000 nM after 48 hrs by Annexin V-FITC/PI staining based flow cytometry (reference value: 90.3%); type: functional; conditions: A-431, 48 h, read-out: Activity
A-431 [14] = test: Induction of apoptosis in human A431 cells assessed as early apoptotic cells at 1000 nM after 48 hrs by Annexin V-FITC/PI staining based flow cytometry (reference value: 3.40%); type: functional
A-431 [15] = test: Induction of apoptosis in human A431 cells assessed as late apoptotic cells at 1000 nM after 48 hrs by Annexin V-FITC/PI staining based flow cytometry (reference value: 2.11%); type: functional
A-431 [16] = test: Induction of apoptosis in human A431 cells assessed as necrotic cells at 1000 nM after 48 hrs by Annexin V-FITC/PI staining based flow cytometry (reference value: 4.16%); type: functional
HCC827 [17] = test: Induction of apoptosis in human HCC827 cells assessed as viable cells at 1000 nM after 48 hrs by Annexin V-FITC/PI staining based flow cytometry (reference value: 94.6%); type: functional; conditions: HCC827, 48 h, read-out: Activity
HCC827 [18] = test: Induction of apoptosis in human HCC827 cells assessed as early apoptotic cells at 1000 nM after 48 hrs by Annexin V-FITC/PI staining based flow cytometry (reference value: 2.83%); type: functional
HCC827 [19] = test: Induction of apoptosis in human HCC827 cells assessed as late apoptotic cells at 1000 nM after 48 hrs by Annexin V-FITC/PI staining based flow cytometry (reference value: 1.15%); type: functional
HCC827 [20] = test: Induction of apoptosis in human HCC827 cells assessed as necrotic cells at 1000 nM after 48 hrs by Annexin V-FITC/PI staining based flow cytometry (reference value: 1.41%); type: functional
NCI-H1975 [21] = test: Induction of apoptosis in human NCI-H1975 cells assessed as viable cells at 1000 nM after 48 hrs by Annexin V-FITC/PI staining based flow cytometry (reference value: 93.7%); type: functional; conditions: NCI-H1975, 48 h, read-out: Activity
NCI-H1975 [22] = test: Induction of apoptosis in human NCI-H1975 cells assessed as early apoptotic cells at 1000 nM after 48 hrs by Annexin V-FITC/PI staining based flow cytometry (reference value: 2.07%); type: functional
NCI-H1975 [23] = test: Induction of apoptosis in human NCI-H1975 cells assessed as late apoptotic cells at 1000 nM after 48 hrs by Annexin V-FITC/PI staining based flow cytometry (reference value: 1.91%); type: functional
NCI-H1975 [24] = test: Induction of apoptosis in human NCI-H1975 cells assessed as necrotic cells at 1000 nM after 48 hrs by Annexin V-FITC/PI staining based flow cytometry (reference value: 2.31%); type: functional
NCI-H1975 [25] = test: Cell cycle arrest in human NCI-H1975 cells assessed as accumulation at G2/M phase at 500 nM after 24 hrs by propidium iodide staining based flow cytometry; type: functional
In short: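 H1975 cells (2×10^5) seeded in 6-well plates overnight, then given fresh growth medium with drug (50–500 nM range; reference drug 500 nM) or 1‰ DMSO control for 24 h; cells collected with medium, washed in cold PBS, fixed in 70% cold ethanol at –20 °C overnight, stained with PI/RNase buffer, analysed by flow cytometry; triplicates, mean ± SEM.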

Chain of Epidermal growth factor receptor (Homo sapiens, UniProt P00533, DEL747/DEL747-750) (P00533 with tags, fused parts or gaps DEL747/DEL747-750 limits assumed): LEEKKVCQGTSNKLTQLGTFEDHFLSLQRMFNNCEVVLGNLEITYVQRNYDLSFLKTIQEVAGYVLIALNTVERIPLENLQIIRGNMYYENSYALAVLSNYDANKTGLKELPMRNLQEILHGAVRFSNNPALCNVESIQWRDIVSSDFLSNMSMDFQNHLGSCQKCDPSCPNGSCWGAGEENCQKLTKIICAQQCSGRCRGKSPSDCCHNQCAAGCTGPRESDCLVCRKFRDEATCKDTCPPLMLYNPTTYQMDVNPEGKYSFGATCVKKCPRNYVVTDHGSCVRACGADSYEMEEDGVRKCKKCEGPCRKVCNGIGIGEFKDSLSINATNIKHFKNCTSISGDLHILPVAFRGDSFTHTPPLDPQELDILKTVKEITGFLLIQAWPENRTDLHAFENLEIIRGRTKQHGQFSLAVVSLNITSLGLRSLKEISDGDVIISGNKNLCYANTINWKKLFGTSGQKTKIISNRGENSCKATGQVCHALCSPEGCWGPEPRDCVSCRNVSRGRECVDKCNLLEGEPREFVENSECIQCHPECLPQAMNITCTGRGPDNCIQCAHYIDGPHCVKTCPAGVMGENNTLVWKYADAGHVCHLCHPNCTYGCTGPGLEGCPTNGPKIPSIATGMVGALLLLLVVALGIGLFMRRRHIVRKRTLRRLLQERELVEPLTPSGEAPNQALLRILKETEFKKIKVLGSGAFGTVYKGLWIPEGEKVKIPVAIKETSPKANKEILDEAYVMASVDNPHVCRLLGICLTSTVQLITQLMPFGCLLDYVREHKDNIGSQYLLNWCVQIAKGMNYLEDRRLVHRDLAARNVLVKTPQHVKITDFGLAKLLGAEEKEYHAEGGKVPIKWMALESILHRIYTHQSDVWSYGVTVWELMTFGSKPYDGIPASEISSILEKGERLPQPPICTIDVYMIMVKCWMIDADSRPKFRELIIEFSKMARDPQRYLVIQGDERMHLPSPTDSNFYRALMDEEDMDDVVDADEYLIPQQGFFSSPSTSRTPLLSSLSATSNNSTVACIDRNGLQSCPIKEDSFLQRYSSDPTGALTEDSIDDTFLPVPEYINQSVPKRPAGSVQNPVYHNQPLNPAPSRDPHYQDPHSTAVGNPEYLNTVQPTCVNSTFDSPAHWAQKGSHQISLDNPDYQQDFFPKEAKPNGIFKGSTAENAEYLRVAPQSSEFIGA
Chain of Vascular endothelial growth factor receptor 2 (Homo sapiens) (P35968 whole entry, the tested form may be a part): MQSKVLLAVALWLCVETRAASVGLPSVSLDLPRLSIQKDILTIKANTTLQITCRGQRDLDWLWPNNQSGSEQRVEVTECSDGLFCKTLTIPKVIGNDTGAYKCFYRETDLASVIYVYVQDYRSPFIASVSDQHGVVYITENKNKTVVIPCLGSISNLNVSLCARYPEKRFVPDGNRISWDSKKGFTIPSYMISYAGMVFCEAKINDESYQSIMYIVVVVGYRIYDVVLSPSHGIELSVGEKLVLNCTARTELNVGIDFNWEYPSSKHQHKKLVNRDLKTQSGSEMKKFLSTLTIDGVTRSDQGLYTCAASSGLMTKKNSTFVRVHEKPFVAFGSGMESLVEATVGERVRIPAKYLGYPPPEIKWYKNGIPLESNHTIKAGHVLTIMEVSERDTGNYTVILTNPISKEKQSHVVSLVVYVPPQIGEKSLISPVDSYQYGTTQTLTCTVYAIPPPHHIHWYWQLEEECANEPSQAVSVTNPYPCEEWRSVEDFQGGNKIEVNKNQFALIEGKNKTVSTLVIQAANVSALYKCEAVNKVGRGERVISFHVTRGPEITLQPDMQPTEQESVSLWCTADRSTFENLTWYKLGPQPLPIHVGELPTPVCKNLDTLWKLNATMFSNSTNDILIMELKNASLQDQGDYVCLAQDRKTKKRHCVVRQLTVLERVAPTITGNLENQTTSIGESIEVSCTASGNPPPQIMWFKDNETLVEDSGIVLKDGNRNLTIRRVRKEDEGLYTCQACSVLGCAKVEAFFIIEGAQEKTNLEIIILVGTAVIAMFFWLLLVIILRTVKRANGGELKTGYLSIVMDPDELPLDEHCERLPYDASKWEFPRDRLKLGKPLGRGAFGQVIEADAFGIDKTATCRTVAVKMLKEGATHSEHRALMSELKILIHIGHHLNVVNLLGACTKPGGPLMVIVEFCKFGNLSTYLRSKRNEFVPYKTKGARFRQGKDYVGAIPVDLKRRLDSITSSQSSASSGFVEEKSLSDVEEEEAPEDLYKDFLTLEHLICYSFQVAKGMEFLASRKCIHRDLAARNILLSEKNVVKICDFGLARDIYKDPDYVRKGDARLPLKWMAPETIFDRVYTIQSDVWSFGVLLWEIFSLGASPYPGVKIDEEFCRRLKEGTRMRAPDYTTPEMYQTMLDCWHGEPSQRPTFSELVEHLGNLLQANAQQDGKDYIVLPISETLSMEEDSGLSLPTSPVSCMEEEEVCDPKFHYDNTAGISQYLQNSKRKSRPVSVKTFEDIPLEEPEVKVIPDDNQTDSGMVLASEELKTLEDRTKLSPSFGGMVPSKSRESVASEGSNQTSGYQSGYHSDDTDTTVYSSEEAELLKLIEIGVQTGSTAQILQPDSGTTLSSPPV
Chain of Epidermal growth factor receptor (Homo sapiens, UniProt P00533) (P00533 whole entry, the tested form may be a part): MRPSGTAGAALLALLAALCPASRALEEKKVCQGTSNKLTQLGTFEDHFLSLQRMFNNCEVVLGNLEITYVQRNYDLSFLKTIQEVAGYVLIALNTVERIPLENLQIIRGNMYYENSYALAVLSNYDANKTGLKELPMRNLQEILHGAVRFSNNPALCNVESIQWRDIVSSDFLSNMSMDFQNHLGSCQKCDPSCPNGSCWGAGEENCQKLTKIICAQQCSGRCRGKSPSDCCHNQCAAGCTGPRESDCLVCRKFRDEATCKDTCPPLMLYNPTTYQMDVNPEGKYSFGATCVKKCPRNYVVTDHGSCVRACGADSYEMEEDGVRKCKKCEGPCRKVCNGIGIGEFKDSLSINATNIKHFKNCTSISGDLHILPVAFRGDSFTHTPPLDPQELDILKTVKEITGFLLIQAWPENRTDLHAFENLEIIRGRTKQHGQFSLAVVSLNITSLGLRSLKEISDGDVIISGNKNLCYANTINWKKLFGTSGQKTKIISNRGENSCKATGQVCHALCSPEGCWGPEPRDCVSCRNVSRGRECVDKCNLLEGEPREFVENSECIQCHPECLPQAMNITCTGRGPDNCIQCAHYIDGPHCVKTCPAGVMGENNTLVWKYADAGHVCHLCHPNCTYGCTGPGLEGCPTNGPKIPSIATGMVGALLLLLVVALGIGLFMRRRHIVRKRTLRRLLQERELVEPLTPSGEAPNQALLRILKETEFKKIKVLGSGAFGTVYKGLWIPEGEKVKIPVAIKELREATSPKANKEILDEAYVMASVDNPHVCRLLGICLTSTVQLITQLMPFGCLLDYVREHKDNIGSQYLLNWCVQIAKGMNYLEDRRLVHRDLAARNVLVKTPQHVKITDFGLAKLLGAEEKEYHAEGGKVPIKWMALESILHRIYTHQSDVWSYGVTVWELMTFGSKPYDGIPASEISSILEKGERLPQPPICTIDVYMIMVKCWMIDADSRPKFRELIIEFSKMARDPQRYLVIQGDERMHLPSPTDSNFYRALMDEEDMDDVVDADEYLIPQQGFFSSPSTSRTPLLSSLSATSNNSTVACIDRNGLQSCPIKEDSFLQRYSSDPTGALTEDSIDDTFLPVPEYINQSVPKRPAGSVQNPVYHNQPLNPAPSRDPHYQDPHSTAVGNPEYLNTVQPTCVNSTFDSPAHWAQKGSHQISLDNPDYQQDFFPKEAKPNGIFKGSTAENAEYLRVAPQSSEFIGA

| SMILES | IC50 [1] [µM] | IC50 [2] [µM] | IC50 (NCI-H3255 [3]) [µM] | IC50 (A-431 [4]) [µM] | IC50 (HCC827 [5]) [µM] | IC50 (NCI-H1975 [6]) [µM] | IC50 (PC-9) [µM] | IC50 (BEAS-2B) [µM] | inhibition [7] [%] | inhibition [8] [%] | further results |
| --- | --- | --- | --- | --- | --- | --- | --- | --- | --- | --- | --- |
| O=C(Nc1cc(N2CCOCC2)ncn1)c1ccc(F)cc1 | 0.131 | 0.063 | 1.87 | 1.13 | 1.96 | 1.97 | 0.87 | 20.9 | 8.8 | 31 |  |
| Clc1ccc(Nc2cc(Nc3cccc(Cl)n3)ncn2)cc1 | 0.324 | 0.229 | > 30 | > 30 | > 30 | > 30 | 1.18 | 18.1 | -5.7 | 8.5 |  |
| CCOC(=O)CCC(=O)Nc1cc(Nc2cccc(Br)c2)ncn1 | > 10 | 0.933 |  |  |  |  |  |  | -7.1 | 5.7 |  |
| COc1cc(Nc2cc(Nc3ccc(Cl)cc3)ncn2)cc(OC)c1OC | 0.901 | > 10 |  |  |  |  |  |  | 1.2 | 37.1 |  |
| COc1ccc(OC)c(Nc2cc(Nc3ccc(S(N)(=O)=O)cc3)ncn2)c1 | 0.779 | 0.467 |  |  |  |  |  |  | -8.2 | 26.2 |  |
| O=C(Nc1cc(Nc2ccc(Cl)cc2)ncn1)c1ccc(F)cc1 | > 10 | 1.41 | > 30 | > 30 | > 30 | 17.6 | 0.82 | 18.6 | 16.3 | 9.3 |  |
| CCOC(=O)c1ccc(Nc2cc(Nc3cccc(OC)c3)ncn2)cc1 | > 10 | 1.19 |  |  |  |  |  |  | -9.3 | 11.7 |  |
| CCOC(=O)CCCC(=O)Nc1cc(Nc2cccc(Cl)c2)ncn1 | 0.027 | > 10 | > 30 | 0.49 | > 30 | > 30 | > 30 | 21.1 | 0.5 | 16 |  |
| COc1ccc(OC)c(Nc2cc(Nc3ccc(N4CCN(C)CC4)cc3)ncn2)c1 | 0.288 | > 10 | > 30 | > 30 | 24.3 | > 30 | > 30 | 18.1 | 4.7 | 28.5 |  |
| COc1cccc(Nc2cc(Nc3ccc(S(N)(=O)=O)cc3)ncn2)c1 | > 10 | 1.23 |  |  |  |  |  |  | -8.8 | 12.4 |  |
| COc1ccc(OC)c(Nc2cc(NCCc3cccs3)ncn2)c1 | 0.125 | 0.102 |  |  |  |  |  |  | -8.2 | 14.6 |  |
| COc1ccc(OC)c(Nc2cc(NC(=O)CCCC(=O)O)ncn2)c1 | 0.068 | > 10 |  |  |  |  |  |  | -3.7 | 23.6 |  |
| O=C(O)CCCC(=O)Nc1cc(Nc2cccc(Br)c2)ncn1 | 0.07 | > 10 |  |  |  |  |  |  | -1.1 | 6.5 |  |
| O=C(O)CCCC(=O)Nc1cc(Nc2ccc(Cl)cc2)ncn1 | > 10 | 0.944 |  |  |  |  |  |  | -7.2 | 18 |  |
| COc1cccc(Nc2cc(Nc3cccc(Cl)c3)ncn2)c1 | > 10 | 0.974 | > 30 | 15.2 | 4.04 | > 30 | 1.66 | 17.6 | -3.8 | 19.2 |  |
| COc1cc2ncnc(Nc3cccc(Cl)c3F)c2cc1OC(=O)N1CCN(C)C[C@H]1C [AZD-3759] |  |  | 0.09 | 3.5 | 0.03 | 24.2 | 0.05 | 18.7 |  |  | viability at 1 µM (NCI-H3255 [9]): 83.7%; Activity (NCI-H3255 [10]): 8.51%; Activity (NCI-H3255 [11]): 1.71%; Activity (NCI-H3255 [12]): 6.05%; viability at 1 µM (A-431 [13]): 88.6%; Activity (A-431 [14]): 7.35%; Activity (A-431 [15]): 2.88%; Activity (A-431 [16]): 1.17%; viability at 1 µM (HCC827 [17]): 78.4%; Activity (HCC827 [18]): 6.11%; Activity (HCC827 [19]): 12.8%; Activity (HCC827 [20]): 2.77%; viability at 1 µM (NCI-H1975 [21]): 82%; Activity (NCI-H1975 [22]): 9.95%; Activity (NCI-H1975 [23]): 5.39%; Activity (NCI-H1975 [24]): 2.65%; Activity (NCI-H1975 [25]): inactive |
| CCNc1cc(Nc2cccc(Cl)c2)ncn1 | 0.17 | > 10 |  |  |  |  |  |  | -7.7 | 6.9 |  |
| O=C(O)CCC(=O)Nc1cc(Nc2ccc(Cl)cc2)ncn1 | > 10 | 0.792 | 4.37 | 1.9 | 3.13 | 2.73 | 0.79 | 19 | 5.2 | 15.7 |  |
| CCOc1ccc(Nc2cc(NC(=O)c3ccccc3)ncn2)cc1 | > 10 | 0.754 | 9.17 | 6.54 | 7 | 7.07 | 2.09 | 17.4 | -8.8 | 11.3 |  |
| COc1ccc(/C=C/C(=O)Nc2cc(Nc3cccc(Br)c3)ncn2)cc1 |  |  |  |  |  |  |  |  | -5.4 | 8.5 |  |
| CCOC(=O)CCC(=O)Nc1cc(Nc2ccc(N3CCN(C)CC3)cc2)ncn1 |  |  |  |  |  |  |  |  | -6.6 | 4.9 |  |
| CN1CCN(c2ccc(Nc3cc(NC(=O)/C=C/c4ccc(F)cc4)ncn3)cc2)CC1 |  |  |  |  |  |  |  |  | -5.4 | 21.8 |  |
| CCNc1cc(Nc2cc(OC)ccc2OC)ncn1 |  |  |  |  |  |  |  |  | -0.4 | 34.5 |  |
| COc1ccc(OC)c(Nc2cc(Nc3ccc(F)cc3)ncn2)c1 | 0.336 | 0.208 | > 30 | > 30 | 1.72 | > 30 | 0.64 | 18 | -3.1 | 12.4 |  |
| O=C(O)CCCC(=O)Nc1cc(Nc2ccccc2)ncn1 | > 10 | 0.105 | 2.94 | 1.19 | 2.22 | 1.85 | 0.94 | 17.9 | -4 | 4.9 |  |
| COc1ccc(/C=C/C(=O)Nc2cc(Nc3ccc(Cl)cc3)ncn2)cc1 |  |  |  |  |  |  |  |  | -8.8 | 0.9 |  |
| CCOC(=O)CCC(=O)Nc1cc(Nc2cccc(OC)c2)ncn1 |  |  |  |  |  |  |  |  | -7.1 | 11.3 |  |
